Assay results from different studies.
Compare with care: the assays were run in different laboratories.
RPS6KA4: Ribosomal protein S6 kinase alpha-4 (RPS6KA4, Homo sapiens, UniProt O75676)
RPS6KA4 C-terminal kinase domain: Ribosomal protein S6 kinase alpha-4, C-terminal kinase domain (RPS6KA4, Homo sapiens, UniProt O75676)
RPS6KA4 N-terminal kinase domain: Ribosomal protein S6 kinase alpha-4, N-terminal kinase domain (RPS6KA4, Homo sapiens, UniProt O75676)

Cc1ccc(NC(=O)c2ccc(C)c(C(F)(F)F)c2)cc1C#Cc1nn(C2CCC(O)CC2)c2ncnc(N)c12 (stereo not shown) has a remaining signal of 70% (RPS6KA4; cell-free assay; 10 µM).
CC(=O)N1CCC(c2ccc(C(=O)NC(=N)N)cc2C(F)(F)F)CC1 has a remaining binding of 100% (RPS6KA4 C-terminal kinase domain; cell-free assay, competition with immobilised ligand; 1 µM).
The inhibition of CCCCNc1ncc2c(-c3ccc(F)cc3)nn(C[C@H]3CC[C@H](N)CC3)c2n1 is reported as 22% (RPS6KA4 N-terminal kinase domain; target engagement in cells, inhibitor, chemoproteomics; 20 mM).
For CCCS(=O)(=O)Nc1ccc(F)c(C(=O)c2c[nH]c3ncc(-c4ccc(Cl)cc4)cc23)c1F, the inhibition was less than 10% (RPS6KA4; enzyme activity, inhibitor; 1 µM).
With Cc1ccc(Nc2nccc(N(C)c3ccc4c(C)n(C)nc4c3)n2)cc1S(N)(=O)=O the remaining activity was 102% (RPS6KA4; enzyme activity, inhibitor; 0.5 µM).
Cc1ccc(C(=O)Nc2ccc(CN3CCN(C)CC3)c(C(F)(F)F)c2)cc1C#Cc1cnc2cccnn12 has an activity vs control of 100% (RPS6KA4; enzyme activity, inhibitor; 23.5 nM).
CC1CCCN1c1nccc(-c2cnn3ncccc23)n1 (stereo not shown) has a remaining binding of 99% (RPS6KA4 N-terminal kinase domain; binding, competition with immobilised ligand; 1 µM).
Cc1nc(C2CCN(C(=O)c3ccc(OC(F)(F)F)cc3N)CC2)c2ncc(N3CCN(C)CC3)cc2n1 has a remaining binding of 100% (RPS6KA4 N-terminal kinase domain; cell-free assay, competition with immobilised ligand; 1 µM).
Nc1ncnc2occ(-c3ccc(NC(=O)Nc4cc(C(F)(F)F)ccc4F)cc3)c12 has a remaining signal of 2.1% (RPS6KA4 N-terminal kinase domain; cell-free assay, inhibitor; 20 µM).
CC(C)CC(=O)N1CCc2nc(-c3ccc(Br)cc3)nc(N(C)Cc3ccccc3)c2C1 has a remaining binding of 74% (RPS6KA4 N-terminal kinase domain; cell-free assay, competition with immobilised ligand; 0.1 µM).
The remaining binding of CN(c1nccc(-c2cnn3ncccc23)n1)C1CC1 is reported as 100% (RPS6KA4 N-terminal kinase domain; binding, competition with immobilised ligand; 1 µM).
With CCS(=O)(=O)c1cc2cc(C[C@](O)(CC(C)(C)c3ccc(F)cc3C(N)=O)C(F)(F)F)[nH]c2cn1 the remaining binding was 94% (RPS6KA4 C-terminal kinase domain; cell-free assay, competition with immobilised ligand; 1 µM).
For O=C(Nc1cnn(-c2csc(C(=O)NC3COC3)c2)c1)Nc1ccccc1Cl, the remaining activity was 90.7% (RPS6KA4; enzyme activity, inhibitor; 5 µM).
CCN(CC)c1ccc(C2=NNC(=O)CC2C)cc1[N+](=O)[O-] (stereo not shown) has a remaining activity of 82% (RPS6KA4; enzyme activity, inhibitor; 10 µM).
C[C@H](NC(=O)c1cnc2n1[C@](C)(Cc1ccc(C#N)cc1)C(=O)N2c1cc(Cl)c(F)c(Cl)c1)C(=O)NC1(c2ccccn2)CC1 has a remaining binding of 92% (RPS6KA4 C-terminal kinase domain; cell-free assay, competition with immobilised ligand; 1 µM).
With CC(C)(C)c1nc2c(s1)c1nc(N)ncc1c1ccc(NS(=O)(=O)c3c(F)cccc3F)c(F)c12 the remaining activity was 84% (RPS6KA4; enzyme activity, inhibitor, radiometric; 1 µM).
COc1cccc2c(NCc3ccccc3)nc(-n3c(N)nc4ccccc43)nc12 has an inhibition of 7.3% (RPS6KA4 N-terminal kinase domain; target engagement in cells, inhibitor, chemoproteomics; 20 mM).
The remaining binding of C[C@H]1CCN(c2nccc(-c3cnn4ncccc34)n2)C1 is reported as 93% (RPS6KA4 N-terminal kinase domain; binding, competition with immobilised ligand; 1 µM).
CCN(CC)CCNC(=O)c1c(C)[nH]c(/C=C2\C(=O)Nc3ccc(F)cc32)c1C has a remaining signal of 50.8% (RPS6KA4; cell-free assay; 0.5 µM).
CN(C)c1nccc(-c2cnn3ncccc23)n1 has a remaining binding of 84% (RPS6KA4 C-terminal kinase domain; binding, competition with immobilised ligand; 1 µM).
Cc1ccc(C(=O)NCc2ccsc2)cc1C#Cc1cn(C(C)C)c2ncnc(N)c12 gave an activity vs control of 107% (RPS6KA4; enzyme activity, inhibitor; 1 µM).
Cn1cncc1C1=CN(c2ncnc3[nH]cnc23)CCS1 has an inhibition of 75.5% (RPS6KA4; enzyme activity, inhibitor, radiometric; 2 µM).
CNC(=O)c1cc(Oc2ccc(NC(=O)Nc3ccc(Cl)c(C(F)(F)F)c3)cc2)ccn1 gave a remaining signal of 97.7% (RPS6KA4; cell-free assay; 0.5 µM).
CC(C)c1ccc(NC(=O)c2cccs2)c(-c2nc3ccccc3[nH]c2=O)c1 has an activity vs control of 96% (RPS6KA4; enzyme activity, inhibitor; 1 µM).
With N[C@@H]1CCN(c2nccc(-c3cnn4ncccc34)n2)C1 the remaining binding was 100% (RPS6KA4 N-terminal kinase domain; binding, competition with immobilised ligand; 1 µM).
Cc1nc(Cc2cccc(C(F)(F)F)c2)sc1-c1ccc(C(N)=O)nc1 has a remaining binding of 100% (RPS6KA4 C-terminal kinase domain; cell-free assay, competition with immobilised ligand; 1 µM).
Clc1ccc(Nc2nnc(Cc3ccncc3)c3ccccc23)cc1 has a remaining signal of 98% (RPS6KA4; cell-free assay; 0.5 µM).
For CCC(=O)N[C@H]1CC[C@@H](C(=O)N(C)c2ccc(-c3nc4ccccc4o3)cc2)C1, the remaining binding was 100% (RPS6KA4 N-terminal kinase domain; cell-free assay, competition with immobilised ligand; 1 µM).
COc1cc2ncnc(Nc3ccc(Oc4ccccc4)c(C)c3C)c2cc1OC has an inhibition of -5% (RPS6KA4; enzyme activity, inhibitor; 1 µM).
With CN1CC(Oc2cnc(C#N)cc2-c2ccn3nc(NC(=O)C4CC4)cc3c2)C1 the inhibition was -1% (RPS6KA4; enzyme activity, inhibitor; 1 µM).
With Cc1cc(C)c(-n2ccn3nc(-c4cccnc4)cc23)cc1NC(=O)c1cc(C#N)cc(S(F)(F)(F)(F)F)c1 the remaining binding was 100% (RPS6KA4 N-terminal kinase domain; cell-free assay, competition with immobilised ligand; 0.1 µM).
